Measured values taken from ChEMBL document CHEMBL1949601, “γ-Carbolines: a novel class of cannabinoid agonists with high aqueous solubility and restricted CNS penetration” (Bioorg Med Chem Lett, 2012).

Assays:
[1] = target: T1, Cannabinoid receptor 1 (Homo sapiens, UniProt P21554); assay: Displacement of [3H]-CP55,940 from human CB1 receptor expressed in HEK293 cells; type: cell-based
[2] = target: T1, Cannabinoid receptor 1; assay: Agonist activity at human CB1 receptor expressed in HEK293 EBNA cells by [35S]GTPgamma binding assay; type: functional, cell-based
[3] = target: Adrenergic receptor alpha-1 (Rattus norvegicus) (UniProt P15823+P23944+P43140); assay: Activity at rat alpha1adrenergic receptor at 10 uM
[4] = target: Alpha-2A adrenergic receptor (Homo sapiens) (UniProt P08913); assay: Activity at human alpha2a adrenergic receptor at 10 uM
[5] = target: Estrogen receptor (Homo sapiens) (UniProt P03372); assay: Activity at human ERalpha receptor at 10 uM
[6] = target: Histamine H1 receptor (Homo sapiens) (UniProt P35367); assay: Activity at human histamine H1 receptor at 10 uM
[7] = target: Muscarinic acetylcholine receptor M2 (Homo sapiens) (UniProt P08172); assay: Activity at human M2 receptor at 10 uM
[8] = Activity at nAChR receptor at 10 uM
[9] = target: Sodium-dependent noradrenaline transporter (Homo sapiens) (UniProt P23975); assay: Activity at human NET receptor at 10 uM
[10] = Activity at Nav site2 receptor at 10 uM
[11] = target: 5-hydroxytryptamine receptor 6 (Homo sapiens) (UniProt P50406); assay: Activity at human 5HT6 receptor at 10 uM
[12] = target: Type-1 angiotensin II receptor (Homo sapiens) (UniProt P30556); assay: Activity at human AT1 receptor at 10 uM
[13] = target: C-C chemokine receptor type 1 (Homo sapiens) (UniProt P32246); assay: Activity at human CCR1 at 10 uM
[14] = target: C-C chemokine receptor type 5 (Homo sapiens) (UniProt P51681); assay: Activity at human CCR5 at 10 uM
[15] = target: Calcitonin gene-related peptide type 1 receptor (Homo sapiens) (UniProt Q16602); assay: Activity at human CGRP receptor at 10 uM
[16] = target: C-X-C chemokine receptor type 2 (Homo sapiens) (UniProt P25025); assay: Activity at human CXCR2 receptor at 10 uM
[17] = target: Endothelin-1 receptor (Homo sapiens) (UniProt P25101); assay: Activity at human ETA receptor at 10 uM
[18] = target: Melanocortin receptor 4 (Homo sapiens) (UniProt P32245); assay: Activity at human MC4 receptor at 10 uM
[19] = target: Glucagon-like peptide 2 receptor (Homo sapiens) (UniProt O95838); assay: Activity at human GLP2 receptor at 10 uM
[20] = target: Adenosine receptor A3 (Rattus norvegicus) (UniProt P28647); assay: Activity at rat A3 receptor at 10 uM
[21] = target: Prokineticin receptor 1 (Mus musculus) (UniProt Q9JKL1); assay: Activity at mouse GPR73 receptor at 10 uM
[22] = target: Delta-type opioid receptor (Homo sapiens, UniProt P41143); assay: Inhibition of human DOR
[23] = target: Mu-type opioid receptor (Homo sapiens, UniProt P35372); assay: Inhibition of human MOR
[24] = target: Kappa-type opioid receptor (Homo sapiens, UniProt P41145); assay: Inhibition of human KOR
[25] = Ratio of drug uptake in brain to plasma of Sprague-Dawley rat at 1 mg/kg, sc; type: ADME, organism-based; design: dose 1 mg/kg, route subcutaneous; conditions: read-out: BPR
[26] = Metabolic stability in human liver microsomes; type: ADME, Microsome; conditions: read-out: Stability
[27] = tested on: Brain; assay: Drug uptake in brain of Sprague-Dawley rat at 0.35 to 1.4 mg/kg, sc; type: ADME, organism-based; design: dose 0.35-1.4 mg/kg, route subcutaneous; conditions: in vivo, read-out: Drug uptake
How it was run: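 Rats dosed sc at 0.35, 0.70 and 1.4 mg/kg in carrageenan model; brain homogenised, protein precipitated with ACN, centrifuged 9000g 30 min at 4 °C, measured by reversed-phase LC–MS/MS against serial-dilution calibration curve; brain corrected for 2% blood contamination.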

[28] = tested on: Rattus norvegicus; assay: Toxicity in Sprague-Dawley rat carrageenan pain model assessed as hypoactivity at 0.35 to 1.4 mg/kg, sc; type: organism-based; design: dose 0.35-1.4 mg/kg, route subcutaneous; conditions: in vivo
How it was run: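 Carrageenan-model rats given 0.35–1.4 mg/kg sc; hypoactivity scored 0 absent, 1 mild, 2 moderate, 3 severe; ptosis and exophthalmos also checked. n = 7; mean ± SEM; one-way ANOVA, Holm-Sidak versus vehicle.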

T1 sequence (P21554 whole entry): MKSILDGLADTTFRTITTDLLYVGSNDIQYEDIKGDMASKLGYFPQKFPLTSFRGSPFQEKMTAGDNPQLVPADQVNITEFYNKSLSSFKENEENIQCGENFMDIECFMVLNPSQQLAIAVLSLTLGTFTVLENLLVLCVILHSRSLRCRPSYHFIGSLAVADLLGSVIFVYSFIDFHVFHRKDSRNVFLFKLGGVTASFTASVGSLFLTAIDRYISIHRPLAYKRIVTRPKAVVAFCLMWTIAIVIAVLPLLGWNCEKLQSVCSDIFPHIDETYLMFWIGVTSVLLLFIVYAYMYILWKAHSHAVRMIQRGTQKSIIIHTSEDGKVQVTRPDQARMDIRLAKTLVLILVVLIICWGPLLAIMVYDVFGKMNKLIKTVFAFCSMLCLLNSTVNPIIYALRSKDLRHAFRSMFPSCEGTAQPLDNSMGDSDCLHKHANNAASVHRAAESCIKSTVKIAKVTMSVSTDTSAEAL
Chain of Melanocortin receptor 4 (Homo sapiens) (P32245 whole entry): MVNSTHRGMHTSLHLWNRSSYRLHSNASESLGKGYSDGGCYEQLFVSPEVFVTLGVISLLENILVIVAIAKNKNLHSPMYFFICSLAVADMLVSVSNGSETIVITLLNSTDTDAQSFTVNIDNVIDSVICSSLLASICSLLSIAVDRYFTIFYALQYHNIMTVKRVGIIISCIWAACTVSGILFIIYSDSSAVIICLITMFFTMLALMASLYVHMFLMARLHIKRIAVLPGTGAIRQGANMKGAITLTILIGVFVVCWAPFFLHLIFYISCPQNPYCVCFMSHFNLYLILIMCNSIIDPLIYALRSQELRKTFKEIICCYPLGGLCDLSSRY
Chain of Delta-type opioid receptor (P41143 whole entry): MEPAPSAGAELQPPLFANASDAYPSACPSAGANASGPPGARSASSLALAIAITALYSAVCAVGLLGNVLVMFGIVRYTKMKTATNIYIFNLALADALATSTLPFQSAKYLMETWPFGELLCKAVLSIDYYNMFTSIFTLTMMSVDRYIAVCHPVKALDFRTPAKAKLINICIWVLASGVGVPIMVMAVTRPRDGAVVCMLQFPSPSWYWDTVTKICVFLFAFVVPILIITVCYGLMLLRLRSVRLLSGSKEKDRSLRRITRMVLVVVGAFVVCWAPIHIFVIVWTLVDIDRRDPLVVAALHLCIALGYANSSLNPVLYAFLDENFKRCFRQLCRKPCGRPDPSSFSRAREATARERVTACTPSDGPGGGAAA
Chain of Calcitonin gene-related peptide type 1 receptor (Homo sapiens) (Q16602 whole entry): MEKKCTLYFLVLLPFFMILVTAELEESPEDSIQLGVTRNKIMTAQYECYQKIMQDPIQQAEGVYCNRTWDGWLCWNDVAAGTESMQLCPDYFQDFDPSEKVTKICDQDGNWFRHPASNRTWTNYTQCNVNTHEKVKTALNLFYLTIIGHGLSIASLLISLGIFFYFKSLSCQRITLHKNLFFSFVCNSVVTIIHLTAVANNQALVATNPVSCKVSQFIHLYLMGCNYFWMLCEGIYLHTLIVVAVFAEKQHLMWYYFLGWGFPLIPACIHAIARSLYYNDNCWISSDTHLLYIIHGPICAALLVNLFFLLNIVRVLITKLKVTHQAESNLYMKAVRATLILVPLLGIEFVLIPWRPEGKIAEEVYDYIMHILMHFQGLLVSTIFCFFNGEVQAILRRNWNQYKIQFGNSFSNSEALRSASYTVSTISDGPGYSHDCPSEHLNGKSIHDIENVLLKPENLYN
Chain of 5-hydroxytryptamine receptor 6 (Homo sapiens) (P50406 whole entry): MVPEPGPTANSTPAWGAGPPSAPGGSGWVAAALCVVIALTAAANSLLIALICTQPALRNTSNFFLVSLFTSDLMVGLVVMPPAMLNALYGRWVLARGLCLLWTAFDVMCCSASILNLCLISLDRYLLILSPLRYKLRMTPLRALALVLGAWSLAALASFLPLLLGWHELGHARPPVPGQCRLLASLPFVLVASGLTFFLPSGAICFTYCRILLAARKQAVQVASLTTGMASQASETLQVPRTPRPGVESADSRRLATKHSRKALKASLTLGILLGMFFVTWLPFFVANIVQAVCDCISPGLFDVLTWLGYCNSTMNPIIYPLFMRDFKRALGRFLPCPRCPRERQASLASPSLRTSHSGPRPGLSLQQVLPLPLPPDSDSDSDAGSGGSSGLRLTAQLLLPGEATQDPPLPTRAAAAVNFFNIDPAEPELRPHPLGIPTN
Chain of Histamine H1 receptor (Homo sapiens) (P35367 whole entry): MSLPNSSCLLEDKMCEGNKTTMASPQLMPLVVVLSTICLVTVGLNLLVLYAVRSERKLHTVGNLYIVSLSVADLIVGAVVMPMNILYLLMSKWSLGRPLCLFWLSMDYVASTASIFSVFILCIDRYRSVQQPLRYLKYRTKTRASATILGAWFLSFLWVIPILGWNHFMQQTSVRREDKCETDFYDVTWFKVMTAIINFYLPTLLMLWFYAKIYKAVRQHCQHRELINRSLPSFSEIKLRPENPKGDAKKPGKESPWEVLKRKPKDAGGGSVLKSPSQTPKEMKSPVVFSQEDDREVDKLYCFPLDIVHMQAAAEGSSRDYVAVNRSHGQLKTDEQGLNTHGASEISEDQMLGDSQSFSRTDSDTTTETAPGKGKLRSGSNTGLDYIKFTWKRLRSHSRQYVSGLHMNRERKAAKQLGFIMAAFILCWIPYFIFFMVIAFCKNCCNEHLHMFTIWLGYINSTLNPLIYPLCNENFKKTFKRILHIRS
Chain of Adenosine receptor A3 (Rattus norvegicus) (P28647 whole entry): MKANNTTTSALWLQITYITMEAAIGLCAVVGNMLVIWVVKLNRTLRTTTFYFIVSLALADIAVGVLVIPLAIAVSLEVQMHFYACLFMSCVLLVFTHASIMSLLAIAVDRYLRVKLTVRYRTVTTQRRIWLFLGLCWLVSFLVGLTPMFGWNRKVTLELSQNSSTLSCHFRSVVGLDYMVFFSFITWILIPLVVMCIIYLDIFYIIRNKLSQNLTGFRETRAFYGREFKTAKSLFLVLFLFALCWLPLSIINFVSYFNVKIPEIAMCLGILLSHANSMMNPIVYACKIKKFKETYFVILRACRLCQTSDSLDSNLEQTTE
Chain of Estrogen receptor (Homo sapiens) (P03372 whole entry): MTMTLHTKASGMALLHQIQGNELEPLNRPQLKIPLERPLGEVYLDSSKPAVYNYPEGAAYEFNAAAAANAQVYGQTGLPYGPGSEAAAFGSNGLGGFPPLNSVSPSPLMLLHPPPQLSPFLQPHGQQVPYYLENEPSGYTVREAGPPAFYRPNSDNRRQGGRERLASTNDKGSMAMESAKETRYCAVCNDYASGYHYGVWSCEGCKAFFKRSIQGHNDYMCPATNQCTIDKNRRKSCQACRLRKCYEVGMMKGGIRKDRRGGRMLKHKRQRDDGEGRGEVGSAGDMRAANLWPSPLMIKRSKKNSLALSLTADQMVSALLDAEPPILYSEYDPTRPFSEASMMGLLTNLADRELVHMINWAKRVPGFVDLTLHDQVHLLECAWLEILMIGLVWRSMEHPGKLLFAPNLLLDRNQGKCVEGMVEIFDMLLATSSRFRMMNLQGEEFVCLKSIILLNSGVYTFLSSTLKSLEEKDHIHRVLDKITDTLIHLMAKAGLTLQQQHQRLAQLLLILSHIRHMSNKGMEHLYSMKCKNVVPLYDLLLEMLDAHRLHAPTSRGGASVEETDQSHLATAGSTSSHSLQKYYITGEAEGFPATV
Chain of C-C chemokine receptor type 1 (Homo sapiens) (P32246 whole entry): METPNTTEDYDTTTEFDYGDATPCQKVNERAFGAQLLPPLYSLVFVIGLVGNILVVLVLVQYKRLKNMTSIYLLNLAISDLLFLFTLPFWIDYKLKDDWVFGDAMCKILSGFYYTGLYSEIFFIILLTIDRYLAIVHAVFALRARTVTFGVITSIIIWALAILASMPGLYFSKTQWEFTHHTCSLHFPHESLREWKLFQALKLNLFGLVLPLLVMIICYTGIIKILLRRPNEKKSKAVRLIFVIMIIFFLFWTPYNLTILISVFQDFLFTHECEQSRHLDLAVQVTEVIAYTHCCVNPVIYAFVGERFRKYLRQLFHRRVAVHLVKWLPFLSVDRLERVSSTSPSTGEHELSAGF
Chain of Muscarinic acetylcholine receptor M2 (Homo sapiens) (P08172 whole entry): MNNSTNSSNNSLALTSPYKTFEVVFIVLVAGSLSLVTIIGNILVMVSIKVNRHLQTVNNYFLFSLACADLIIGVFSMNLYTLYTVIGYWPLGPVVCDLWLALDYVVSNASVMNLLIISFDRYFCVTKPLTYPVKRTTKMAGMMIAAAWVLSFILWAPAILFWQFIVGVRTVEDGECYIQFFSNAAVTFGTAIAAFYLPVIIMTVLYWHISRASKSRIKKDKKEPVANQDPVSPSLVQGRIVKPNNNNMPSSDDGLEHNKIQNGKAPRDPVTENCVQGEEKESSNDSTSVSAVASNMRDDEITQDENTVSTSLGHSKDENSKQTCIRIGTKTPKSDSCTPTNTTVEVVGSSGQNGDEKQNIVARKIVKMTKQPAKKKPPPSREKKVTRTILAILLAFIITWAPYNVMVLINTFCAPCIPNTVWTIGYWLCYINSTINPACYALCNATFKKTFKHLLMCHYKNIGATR
Chain of Glucagon-like peptide 2 receptor (Homo sapiens) (O95838 whole entry): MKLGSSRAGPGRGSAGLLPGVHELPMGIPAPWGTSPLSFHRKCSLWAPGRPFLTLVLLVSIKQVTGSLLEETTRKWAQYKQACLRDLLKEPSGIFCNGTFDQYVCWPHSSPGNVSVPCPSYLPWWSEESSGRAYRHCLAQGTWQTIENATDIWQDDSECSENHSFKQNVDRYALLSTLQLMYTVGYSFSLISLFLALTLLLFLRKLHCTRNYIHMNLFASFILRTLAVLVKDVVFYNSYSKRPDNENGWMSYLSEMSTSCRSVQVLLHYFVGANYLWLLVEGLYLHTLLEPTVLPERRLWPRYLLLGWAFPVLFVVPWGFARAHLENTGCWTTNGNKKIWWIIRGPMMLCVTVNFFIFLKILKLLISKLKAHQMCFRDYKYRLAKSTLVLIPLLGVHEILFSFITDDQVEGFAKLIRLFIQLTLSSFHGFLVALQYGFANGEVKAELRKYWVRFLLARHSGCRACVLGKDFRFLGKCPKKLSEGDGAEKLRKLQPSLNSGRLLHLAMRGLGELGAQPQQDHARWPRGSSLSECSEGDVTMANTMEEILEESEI

Work on CCS(=O)(=O)n1c2c(c3cc(C(=O)N4CCC(C)CC4)ccc31)CN(C1CCOCC1)CC2 yielded a Ki [1] of 120 nM, an EC50 [2] of 49 nM and an Activity [3] of under 50%. It also gave an Activity [4] of under 50%, an Activity [5] of under 50% and an Activity [6] of under 50%. It also gave an Activity [7] of under 50%, an Activity [8] of under 50% and an Activity [9] of under 50%. The Activity [10] was under 50%, the Activity [11] was under 50% and the Activity [12] was under 50%. For the same compound, the Activity [13] was under 50%, the Activity [14] was under 50% and the Activity [15] was under 50%. For the same compound, the Activity [16] was under 50%, the Activity [17] was under 50% and the Activity [18] was under 50%. It also gave an Activity [19] of under 50%, an Activity [20] of under 50% and an Activity [21] of under 50%. The IC50 [22] was over 10000 nM, the IC50 [23] was over 10000 nM and the IC50 [24] was over 10000 nM. It also gave a Kp [25] of 0.07, a microsomal CLint [26] of 52 µL/min/mg and a concentration [27] of 10 nM. The Activity [28] was “Non-toxic”.
